According to publication PMC9066373 (Journal for Immunotherapy of Cancer, 2022):

System: HHD-DR1 mice
Assay: Immunization of HHD-DR1 mice, IFN-γ ELISPOT of splenocytes
Assay type: in vivo
Settings: HHD-DR1 mice n=4, poly(I:C), in words
Procedure, shortened: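 HHD-DR1 transgenic mice (human HLA-A*02.01 and HLA-DRB1*01; n=4/group) received a CD8 neoantigen peptide with poly(I:C), combined with a CD4 neoantigen peptide, anti-CD40 or both. Adjuvants were given at 50 µg/mouse. Class I peptide was injected s.c.; class II peptide i.v., boosted 1 week later. Spleens were taken 7 days after the last dose. Splenocytes (8×10⁵/well) were peptide-stimulated (10–0.01 µM) for 24 h and read by IFN-γ ELISPOT, no-peptide background subtracted.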

Sequence: KYVYDFGVSV
- Response against KYV when antiCD40 is added to KYV plus EVT: antiCD40 did not improve responses
